Laboratory results: ChEMBL document CHEMBL1156597, “Structure-activity relationship of kahalalide F synthetic analogues” (J Med Chem, 2008)

Experiments:
DU-145 = assay: Cytotoxicity against human DU145 cells after 48 hrs by SRB assay; type: functional, cell-based; details: Homo sapiens, DU-145, 48 h; for CC50: read-out: LC50 (the source's name)
In short: (§1)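 Cells grown in RPMI 1640 with 10% FBS and penicillin/streptomycin at 37 °C and 5% CO₂, trypsinized, then seeded at 5 × 10³/well. After 18 h drug-free attachment, samples in DMSO/EtOH/PBS (0.5:0.5:99) were added for 48 h continuous exposure. Cells were fixed with cold TCA (1 h, 4 °C) and stained with SRB (10 min). Tris-solubilized stain read at 490 nm. Triplicate wells, mean ± SD; GI₅₀ derived.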

LoVo [1] = assay: Cytotoxicity against human doxorubicin resistant LoVo cells after 48 hrs by SRB assay; type: functional; details: for CC50: read-out: LC50 (the source's name); in short: as §1
[2] = Cytotoxicity against human IGROV-ET cells after 48 hrs by SRB assay; type: functional; details: for CC50: read-out: LC50 (the source's name); in short: as §1
HT-29 = assay: Cytotoxicity against human HT29 cells after 48 hrs by SRB assay; type: functional, cell-based; details: Homo sapiens, HT-29, 48 h; for CC50: read-out: LC50 (the source's name); in short: as §1
PANC-1 = assay: Cytotoxicity against human PANC1 cells after 48 hrs by SRB assay; type: functional; details: PANC-1, 48 h; for CC50: read-out: LC50 (the source's name); in short: as §1
[3] = Cytotoxicity against human IGROV cells after 48 hrs by SRB assay; type: functional; details: for CC50: read-out: LC50 (the source's name); in short: as §1
LoVo [4] = assay: Cytotoxicity against human LoVo cells after 48 hrs by SRB assay; type: functional; details: for CC50: read-out: LC50 (the source's name)
K562 = assay: Cytotoxicity against human K562 cells after 48 hrs by SRB assay; type: functional; details: K562, 48 h, read-out: LC50 (the source's name); in short: as §1
SK-MEL-28 = assay: Cytotoxicity against human SK-MEL-28 cells after 48 hrs by SRB assay; type: functional, cell-based; details: Homo sapiens, SK-MEL-28, 48 h; for CC50: read-out: LC50 (the source's name); in short: as §1
HeLa = assay: Cytotoxicity against human HeLa cells after 48 hrs by SRB assay; type: functional; details: for CC50: read-out: LC50 (the source's name); in short: as §1
LNCaP = assay: Cytotoxicity against human LNcaP cells after 48 hrs by SRB assay; type: functional; details: for CC50: read-out: LC50 (the source's name); in short: as §1
A549 = assay: Cytotoxicity against human A549 cells after 48 hrs by SRB assay; type: functional, cell-based; details: Homo sapiens, A549, 48 h; in short: as §1
SK-BR-3 = assay: Cytotoxicity against human SKBR3 cells after 48 hrs by SRB assay; type: functional; details: SK-BR-3, 48 h; for GI50: read-out: GI50; for CC50: read-out: LC50 (the source's name); in short: as §1
[5] = Cytotoxicity against human HeLa-APL cells after 48 hrs by SRB assay; type: functional; in short: as §1

C/C=C1\NC(=O)[C@H](Cc2ccccc2)NC(=O)[C@@H](C(C)C)NC(=O)[C@@H]([C@H](C)CC)NC(=O)[C@H](NC(=O)[C@H](NC(=O)[C@H](CCCN)NC(=O)[C@H]2CCCN2C(=O)[C@H](NC(=O)[C@@H](NC(=O)[C@@H](NC(=O)[C@H](NC(=O)C2CCC(C)CC2)C(C)C)[C@@H](C)O)C(C)C)C(C)C)[C@H](C)CC)[C@H](C)OC(=O)[C@H](C(C)C)NC1=O (stereo partly drawn)
GI50 (DU-145): 788 nM | GI50 (DU-145; read-out: GI50): 690 nM | CC50 (DU-145): 839 nM | GI50 (LoVo [1]): 340 nM | TGI (LoVo [1]): 329 nM | CC50 (LoVo [1]): 319 nM | GI50 [2]: 503 nM | GI50 ([2]; read-out: GI50): 598 nM | CC50 [2]: 426 nM | GI50 (HT-29): 551 nM | TGI (HT-29): 554 nM | CC50 (HT-29): 642 nM | GI50 (PANC-1): 2660 nM | TGI (PANC-1): 4530 nM | CC50 (PANC-1): 2300 nM | GI50 [3]: 477 nM | GI50 ([3]; read-out: GI50): 526 nM | CC50 [3]: 441 nM | GI50 (LoVo [4]): 244 nM | TGI (LoVo [4]): 280 nM | CC50 (LoVo [4]): 3200 nM | CC50 (K562): 1810 nM | TGI (SK-MEL-28): 1060 nM | GI50 (SK-MEL-28; read-out: GI50): 1010 nM | CC50 (SK-MEL-28): 1100 nM | GI50 (HeLa): 904 nM | TGI (HeLa): 897 nM | CC50 (HeLa): 892 nM | GI50 (LNCaP): 1070 nM | TGI (LNCaP): 1170 nM | CC50 (LNCaP): 1260 nM | LC50 (A549): 1340 nM | TGI (A549): 1180 nM | GI50 (A549; read-out: GI50): 1040 nM | TGI (SK-BR-3): 298 nM | GI50 (SK-BR-3): 350 nM | CC50 (SK-BR-3): 1030 nM | GI50 [5]: 633 nM | LC50 (concentration giving 50% net cell kill) [5]: 977 nM | TGI [5]: 810 nM

C/C=C1\NC(=O)[C@H](Cc2ccccc2)NC(=O)[C@@H](C(C)C)NC(=O)[C@@H]([C@H](C)CC)NC(=O)[C@H](NC(=O)[C@H](NC(=O)[C@H](CCCN)NC(=O)[C@H]2CCCN2C(=O)[C@H](NC(=O)[C@@H](NC(=O)[C@@H](NC(=O)[C@@H](C(C)C)N(CCCCCC)CCCCCC)[C@@H](C)O)C(C)C)C(C)C)[C@H](C)CC)[C@H](C)OC(=O)[C@H](C(C)C)NC1=O
CC50 (DU-145): 2280 nM | CC50 (LoVo [1]): 3780 nM | CC50 [2]: 4230 nM | CC50 (HT-29): 2030 nM | CC50 (PANC-1): 2270 nM | CC50 [3]: 1210 nM | CC50 (LoVo [4]): 4060 nM | CC50 (K562): 1900 nM | CC50 (SK-MEL-28): 1660 nM | CC50 (HeLa): 1050 nM | GI50 (LNCaP): 3720 nM | TGI (LNCaP): 3300 nM | CC50 (LNCaP): 1480 nM | LC50 (A549): 1160 nM | CC50 (SK-BR-3): 3530 nM | GI50 [5]: 1810 nM | LC50 (concentration giving 50% net cell kill) [5]: 1220 nM | TGI [5]: 1580 nM

C/C=C1\NC(=O)[C@H](Cc2ccccc2)NC(=O)[C@@H](C(C)C)NC(=O)[C@@H]([C@H](C)CC)NC(=O)[C@H](NC(=O)[C@H](NC(=O)[C@H](CCCN)NC(=O)[C@H]2CCCN2C(=O)[C@H](NC(=O)[C@H](CCC2CCCCC2)NC(=O)[C@@H](NC(=O)[C@H](NC(=O)CCCC(C)C)C(C)C)[C@@H](C)O)C(C)C)[C@H](C)CC)[C@H](C)OC(=O)[C@H](C(C)C)NC1=O
GI50 (DU-145): 507 nM | GI50 (DU-145; read-out: GI50): 350 nM | CC50 (DU-145): 709 nM | GI50 (LoVo [1]): 114 nM | TGI (LoVo [1]): 153 nM | CC50 (LoVo [1]): 1000 nM | GI50 [2]: 380 nM | GI50 ([2]; read-out: GI50): 377 nM | CC50 [2]: 455 nM | GI50 (HT-29): 235 nM | TGI (HT-29): 265 nM | CC50 (HT-29): 0.299 µg/mL | GI50 (PANC-1): 1040 nM | TGI (PANC-1): 1380 nM | CC50 (PANC-1): 1700 nM | TGI [3]: 2940 nM | GI50 ([3]; read-out: GI50): 284 nM | CC50 [3]: 3870 nM | GI50 (LoVo [4]): 240 nM | TGI (LoVo [4]): 256 nM | CC50 (LoVo [4]): 273 nM | CC50 (K562): 1850 nM | GI50 (SK-MEL-28): 467 nM | GI50 (SK-MEL-28; read-out: GI50): 329 nM | CC50 (SK-MEL-28): 626 nM | GI50 (HeLa): 394 nM | TGI (HeLa): 628 nM | CC50 (HeLa): 829 nM | GI50 (LNCaP): 639 nM | TGI (LNCaP): 909 nM | CC50 (LNCaP): 1290 nM | GI50 (A549): 233 nM | LC50 (A549): 437 nM | GI50 (A549; read-out: GI50): 186 nM | TGI (SK-BR-3): 267 nM | GI50 (SK-BR-3): 234 nM | CC50 (SK-BR-3): 230 nM | GI50 [5]: 462 nM | LC50 (concentration giving 50% net cell kill) [5]: 732 nM | TGI [5]: 672 nM
